Columns and labels:
[1] = target: Aldo-keto reductase family 1 member B1 (Rattus norvegicus) (UniProt P07943); test: In vitro inhibitory activity against partially purified rat lens Aldose reductase at a dose of 5e-7M
Summary of the method: (§1)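 Rat lens AR partially purified from male Wister rat lenses: homogenized in 10 mM phosphate pH 7.0 with 5 mM 2-mercaptoethanol and 1 mM EDTA, then 30–80% ammonium sulfate cut, dialyzed. NADPH decrease followed at 340 nm.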

[2] = target: Aldo-keto reductase family 1 member B1 (Rattus norvegicus, UniProt P07943); test: In vitro inhibitory activity against rat lens Aldose reductase; summary of the method: as §1
[3] = target: Aldo-keto reductase family 1 member A1 (Rattus norvegicus, UniProt P51635); test: In vitro inhibitory activity against rat kidney Aldehyde reductase
[4] = Ratio of AR IC50 and ALR IC50 of rat lens and kidney enzyme; type: tissue-based; details: Lens of camera-type eye

Chain of Aldo-keto reductase family 1 member A1 (P51635 whole entry, looked up): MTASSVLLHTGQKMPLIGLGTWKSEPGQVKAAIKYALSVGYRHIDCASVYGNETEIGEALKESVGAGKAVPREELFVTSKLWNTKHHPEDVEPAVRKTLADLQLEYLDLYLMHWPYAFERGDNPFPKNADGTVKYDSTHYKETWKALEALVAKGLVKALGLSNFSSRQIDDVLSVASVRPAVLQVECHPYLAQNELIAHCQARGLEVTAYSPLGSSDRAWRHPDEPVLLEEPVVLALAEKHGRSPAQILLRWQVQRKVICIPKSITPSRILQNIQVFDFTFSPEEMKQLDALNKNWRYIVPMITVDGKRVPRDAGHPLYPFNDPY

Compound	inhibition [1] [%]	other results
O=C(O)CN1C(=O)C(=O)N(Cc2ccc([N+](=O)[O-])cc2)C1=O	26	
O=C(O)CN1C(=O)C(=O)N(Cc2cccc(Cl)c2)C1=O	31	
Cc1ccc(CN2C(=O)C(=O)N(CC(=O)O)C2=O)cc1	30	
O=C(O)CN1C(=O)C(=O)N(CCCCc2ccccc2)C1=O	25	
O=C(O)CN1C(=O)C(=O)N(CCc2ccc(Cl)c(Cl)c2)C1=O	57	
O=C(O)CN1C(=O)C(=O)N(Cc2ccc(F)cc2)C1=O	9	
O=C(O)CN1C(=O)C(=O)N(Cc2ccc(Cl)cc2Cl)C1=O	68	IC50 [2]: 100 nM; IC50 [3]: 46 µM; Ratio [4]: 460
O=C(O)CN1C(=O)C(=O)N(Cc2ccccc2)C1=O	17	
O=C(O)CN1C(=O)C(=O)N(Cc2cccc([N+](=O)[O-])c2)C1=O	75	
Cc1ccccc1CN1C(=O)C(=O)N(CC(=O)O)C1=O	41	
Cc1ccc(CCN2C(=O)C(=O)N(CC(=O)O)C2=O)cc1	42	
O=C(O)CN1C(=O)C(=O)N(Cc2ccccc2[N+](=O)[O-])C1=O	66	
O=C(O)CN1C(=O)C(=O)N(Cc2ccc(Br)cc2)C1=O	65	
COc1cccc(CN2C(=O)C(=O)N(CC(=O)O)C2=O)c1	44	
O=C(O)CN1C(=O)C(=O)N(CCc2ccccc2Cl)C1=O	37	

More lines, main results first:

inhibition [1] [%]	Compound	other results
77	O=C(O)CN1C(=O)C(=O)N(Cc2ccc(Cl)c(Cl)c2)C1=O	IC50 [2]: 50 nM; IC50 [3]: > 100 µM; Ratio [4]: > 2000
16	O=C(O)CN1C(=O)C(=O)N(CCCc2ccccc2)C1=O	
47	O=C(O)CN1C(=O)C(=O)N(CCc2ccc(Br)cc2)C1=O	
32	O=C(O)CN1C(=O)C(=O)N(Cc2ccccc2Cl)C1=O	
31	CCOC(=O)CN1C(=O)C(=O)N(Cc2cccc([N+](=O)[O-])c2)C1=O	
42	COc1ccc(CCN2C(=O)C(=O)N(CC(=O)O)C2=O)cc1OC	
36	O=C(O)CN1C(=O)C(=O)N(CCc2cccc([N+](=O)[O-])c2)C1=O	
29	COc1ccc(CN2C(=O)C(=O)N(CC(=O)O)C2=O)cc1OC	
16	COc1ccccc1CN1C(=O)C(=O)N(CC(=O)O)C1=O	
30	O=C(O)CN1C(=O)C(=O)N(CCc2ccccc2)C1=O	
56	O=C(O)CN1C(=O)C(=O)N(Cc2ccc(Cl)cc2)C1=O	

Source: ChEMBL document CHEMBL1129571 (J Med Chem, 1996)
